Shown are actives, neighbours in structure and some others; about 2.8% of the full set was active somewhere.
NPY Y2 blocker – NPY-Y2 (human) receptor antagonism. actives 0.99% (n = 140,000). P49146. inhibition, % at 2.7 µM. NPY-Y2 expressing cells, antagonist mode. AID 793; in the data active means inhibition above about 17%
NPY-Y2 PAM-ag – potentiates or activates human NPY-Y2 receptor | activation, % at 3.6 µM | actives 0.45% (n = 220,000) | P49146 | AID 1359 | cells expressing NPY-Y2, potentiator/agonist read-out; in the data active means activation above about 27%;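 further: cells stimulated with NPY near EC25 plus isoproterenol at EC100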
EP2 modulator – EP2 receptor (human) modulation. EP2-expressing cells, cAMP HTRF FRET, PGE2 co-stimulation. induction, % at 25 µM. actives 0.83% (n = 260,000). P43116. AID 940;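 active means compounds whose cAMP rise, as percent of the full-agonist control response, exceeds 60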;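 further: rat C6 glioma line stably carrying human EP2 under a CMV promoter; the protocol text gives 20 µM as final concentration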
Target sequence (P43116 whole entry, looked up): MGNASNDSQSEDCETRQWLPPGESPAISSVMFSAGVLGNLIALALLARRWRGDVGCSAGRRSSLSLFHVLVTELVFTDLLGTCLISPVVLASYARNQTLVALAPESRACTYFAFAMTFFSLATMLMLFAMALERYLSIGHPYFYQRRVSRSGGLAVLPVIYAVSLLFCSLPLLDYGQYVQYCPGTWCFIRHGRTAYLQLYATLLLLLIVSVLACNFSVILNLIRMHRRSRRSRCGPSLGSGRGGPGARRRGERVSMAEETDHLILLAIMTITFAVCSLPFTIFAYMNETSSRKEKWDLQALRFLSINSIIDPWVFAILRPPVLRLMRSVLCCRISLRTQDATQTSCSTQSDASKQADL
EP2 antag – EP2 receptor (human) inhibition; P43116; C6 glioma cells expressing human EP2, cAMP TR-FRET; cells stimulated with saturating PGE2; inhibition, % at 25 µM; actives 0.52% (n = 260,000); AID 1422;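 active means percent inhibition above 40 after rounding to a whole number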;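 further: rat C6 glioma host cells with rolipram phosphodiesterase inhibitor present; the protocol text gives 20 µM as final concentration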
NPY1 pot ag – human NPY-Y1 potentiation or agonism, primary screen. P25929. activation, % at 3.6 µM. NPY-Y1 expressing cells, potentiator/agonist activation. actives 0.37% (n = 220,000); in the data active means activation above about 33%, passing the limit was not always enough;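 further: cells stimulated with NPY at EC10 then isoproterenol at EC100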
NPY-Y1 antag – blocks the human neuropeptide Y Y1 receptor | actives 1% (n = 200,000) | AID 1040 | P25929 | HEK293-CNG Y1 cells, membrane potential fluorescence; NPY at EC95, then isoproterenol | inhibition, % at 3.6 µM;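 active means inhibition above the campaign mean inhibition of all tested compounds plus 3 SD, cut at about 20% in these data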
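Material: Y1- and CNG-channel-expressing HEK293 cells / Probe or stimulus: NPY 25 nM then isoproterenol 1 µM plus Ro 20-1724 25 µM / Doses: 3.6 µM single dose, DMSO 0.4% / Schedule: compound incubation 1 h at room temperature, readout 45 min post-stimulation / Signal: membrane potential fluorescence / Benchmarks: isoproterenol-only wells as full block versus NPY-plus-isoproterenol wells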
Hits are given with their value; n = inactive; x = no result given; ! = not active in a repeat.

SMILES	NPY Y2 blocker	NPY-Y2 PAM-ag	EP2 modulator	EP2 antag	NPY1 pot ag	NPY-Y1 antag
CCOC(=O)C1(CCOc2ccccc2)CCN(Cc2ccc3c(c2)OCCO3)CC1	x	n	n	n	n	21
CCc1cc2cccc(C)c2nc1SCC(=O)N1CCCC1	x	x	65	n	x	x
C[N+](C)(C)[C@@H](C1=CCCC1=O)c1ccccc1	x	x	n	52.2	x	x
COc1ccc(CNC(=O)CSc2nc3c(c(C(F)(F)F)n2)CCc2ccccc2-3)cc1	x	x	n	n	x	x
S=c1[nH]nc(-c2ccco2)n1/N=C/c1cccs1	n	n	n	n	n	n
CN(C)S(=O)(=O)c1cccc(NC(=O)Cc2ccc(Cl)cc2)c1	n	n	n	n	n	n
CCc1ccc2c(c1)N(C[C@H](C)CN(C)C)c1ccccc1S2	x	x	n	44	x	x
CC1=NOC(=O)/C1=C/c1ccc2c(c1)OCO2	x	n	n	61.2	n	n
COc1ccc(NC(=O)C2CCN(c3nc(C)cc(C)n3)CC2)cc1Cl	x	x	n	n	x	x
O=C(Cn1nc(C(F)(F)F)c2c1CCC2)Nc1cccc(Cl)c1Cl	x	x	n	n	x	x
CC1CCN(c2nc3c(c(=O)n(C)c(=O)n3C)n2CCSc2nc3ccccc3s2)CC1	n	n	61	n	n	n
Cc1cc(C(=O)CSc2nn3c(=O)c(C(C)(C)C)nnc3s2)c(C)n1-c1ccc(F)cc1	n	n	n	44	n	n
COc1ccc(NC(=O)CSc2nc(-c3ccccc3)nc3ccc(C)cc23)cc1OC	x	x	n	n	x	x
Oc1ccc(Cc2nccc3cc(O)c(O)cc23)cc1O	x	x	n	53	x	x
O=C(Nc1ccccc1Cl)C1(c2ccccc2)CC1(Cl)Cl (centres undefined)	n	n	62	n	n	n
COc1ccc(-c2nnc(N3CCCCC3)c3ccccc23)cc1	n	n	n	n	n	n
COc1cccc(C(NC(=O)C2CCCC2)c2nccn2C)c1OC (centres undefined)	x	x	n	n	x	x
C=CCOc1nc(-c2ccccc2Cl)nc2ccccc12	x	n	63	n	n	x
CCc1cc2cc(C)cc(C)c2nc1SCC(=O)NCc1ccc2c(c1)OCO2	x	x	70	n	x	x
O=C1CC(c2ccc(O)c(O)c2)Oc2cc(O)cc(O)c21 (centres undefined)	x	x	n	n	x	x
COc1ccc(NC(=S)N(CCN(C)C)Cc2cc3ccc(C)cc3[nH]c2=O)cc1	x	x	n	n	x	x
CC(C)N=c1scc(-c2ccco2)n1/N=C/c1ccc(O)c(O)c1	n	33.9	n	n	n	n
CCOc1cc(/C=C2\C(=O)NC(=O)N(c3cccc(Br)c3)C2=O)ccc1O	x	x	n	97.5	x	x
CN(C)c1ccc(-c2nn3c(-c4ccc(Cl)cc4)nnc3s2)cc1	n	n	n	n	n	n
O=C1c2ccccc2C(=O)N1CCCCN(C(=O)c1ccc([N+](=O)[O-])cc1)c1ccc(Cl)cc1	n	95.4	n	n	67.0	n
SMILES	NPY Y2 blocker	NPY-Y2 PAM-ag	EP2 modulator	EP2 antag	NPY1 pot ag	NPY-Y1 antag
CCOC(=O)N1CCN(CC(O)COCc2ccc(OC)c(OC)c2)CC1 (centres undefined)	n	n	n	n	n	n
CC1CCN(c2nnc(-c3ccccc3)c3ccccc23)CC1	x	n	65	n	n	n
CCOC(=O)c1c(C)nc2c(c1-c1cc(OC)ccc1OC)C(=O)c1ccccc1-2	n	n	n	n	n	n
CN(C(=O)c1ccncc1)c1ccccc1	x	n	n	n	n	x
Cc1ccc(OCc2nc(C#N)c(N3CCCCC3)o2)cc1	x	n	n	n	n	x
N=c1n(CCN2CCOCC2)c2ccccc2n1CC(N)=O	x	x	n	n	x	x
Cc1nc2sc3c(c2c(=O)n1/N=C/c1ccco1)CCCC3	n	103.4	n	n	104.4	n
Cc1nc(-c2ccccn2)sc1C(=O)Nc1ccc(Cl)c(Cl)c1	n	n	n	52	n	n
COc1ccc(OCc2nc(C#N)c(N3CCN(c4ccc(OC)cc4)CC3)o2)cc1	25	n	n	n	n	37
c1cn2c(NCC3CCCO3)c(-c3ccc(N4CCCC4)cc3)nc2cn1 (centres undefined)	x	x	n	n	x	x
COc1ccc(NC(=O)Cn2nc(C)n3c(cc4sccc43)c2=O)cc1	x	x	n	x	x	x
Cc1ccc(CN(CCCn2ccnc2)Cc2cccn2-c2cccc(F)c2)o1	x	x	62	n	x	x
CCOC(=O)N1CCN(CC(O)COc2ccc(C)cc2C(C)(C)C)CC1 (centres undefined)	n	61	n	n	77	n
COc1ccc(CC[N@+]2(C)COc3cc4oc(=O)cc(C)c4cc3C2)cc1OC	x	x	n	51	x	x
CC(Sc1nnc2ccccn12)C(=O)NCc1ccc2c(c1)OCO2 (centres undefined)	x	n	n	n	n	n
Cc1c(/C(Cc2ccccc2)=N/O)c2ccccc2n1C	n	n	63	n	n	n
COC(=O)/C(=N/Nc1ccccc1)N1CCCc2ccccc21	22	n	n	n	n	29
CC(C)(C)NCC(O)COc1c(F)cc(Br)cc1F (centres undefined)	n	66	n	n	51	n
CCC(C)(C(=O)NC1CCCC1)N(CC1CCCO1)C(=O)c1ccc2c(c1)OCO2 (centres undefined)	n	n	n	n	n	n
O=C1C=C(N2CCN(c3ccccn3)CC2)C(=O)c2c(O)ccc(O)c21	x	x	n	66	x	x
OC(c1ccccc1)(c1ccc(F)cc1)C(c1ccccc1)N1CCOCC1 (centres undefined)	n	n	60.6	n	n	n
COCCNc1cc(C)nc2cc(-c3ccc(C)cc3)nn12	x	n	62.1	n	n	n
S=C1NCN(CCc2ccccc2)CN1Cc1ccccc1	x	n	n	n	n	x
CCC(C)(C)n1nnnc1C(C(C)C)N1CCN(c2ccc(OC)cc2)CC1 (centres undefined)	x	x	n	n	x	x
COc1ccc(OC)c(N=c2ssnc2Cl)c1	n	n	n	77.3	n	n
Cc1ncc(-c2ccncc2)c(C2CCCN(C(=O)CC3OC(=O)c4ccccc43)C2)n1 (centres undefined)	x	x	n	x	x	x
NC(=O)c1ccc[n+]([C@@H]2O[C@H](COP(=O)([O-])OP(=O)(O)OC[C@H]3O[C@@H](n4cnc5c(N)ncnc54)[C@H](OP(=O)(O)O)[C@@H]3O)[C@@H](O)[C@H]2O)c1	x	x	70.9	n	x	x

Compound activity from PubChem.
